From the RNAGym collection of RNA variant scans (doi:10.1126/science.aae0568)
Variants at the floor of the assay were thinned out.

B1: tRNA (parent)
chain: GUUCCGUUGGCGUAAUGGUAACGCGUCUCCCUCCUAAGGAGAAGACUGCGGGUUCGAGUCCCGUACGGAACG

Variants of: B1
Assay: yeast fitness relative to wild type (ratio to wild type); higher = fitter; tRNA-Arg(CCU), competitive growth, 37 C, YPD
Outline: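 Amplicons of the tRNA-Arg(CCU) gene were sequenced, 100-nucleotide paired-end, from the start population and from each end population of a pooled yeast competition. The competition, in six parallel replicates, lasted 24 hours in YPD at 37°C. Fitness relative to wild type was calculated from changes in genotype frequencies. Genotypes had to have ≥ 100 starting reads, and estimates < 0.5 were set to 0.5.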

| Variant | yeast fitness |
| --- | --- |
| GUUCUGUUGGCGUAAUGGUAACGCGUCUCCCUCCUAGGGAGACGAUUGCGGGUUCGAGUCCUGUACGGAACG [C5U A37G A43C C46U C62U] | ≤ 0.5 |
| GUUCUGUUGGCGUAAUGGUAACGCGUCUCCCUCCUAAGGAGUAGACUGCGGGUUCGAGUCCCGUACGGUACG [C5U A42U A69U] | 0.728 |
| GUUCUGUUGGCGUAAUGGUAACGCGUCUCCCUCCUAAGGAGAAGACUGCGGGUUCGAGUCCCGUACGGUACG [C5U A69U] | 0.972 |
| GUUCUGUUGGCGUAAUGGUAACGCGUCUCCCUCCUAAGGAGAUGACUGUGGGUUCGAGUCUCGUACGGAACG [C5U A43U C49U C61U] | ≤ 0.5 |
| GUUCUGUUGGCGUAAUGGUAACGCGUCUCCCUCCUAAGGAGAUGACUGUGGGUUCGAGUCGCGUACGGAACG [C5U A43U C49U C61G] | 0.532 |
| GUUCUGUUGGCGUAAUGGUAACGCGUCUCCCUCCUACGGAGAAGACUGCGGGUUCGAGUCCCGUACGGACCG [C5U A37C A70C] | 0.631 |
| GUUCUGUUGGCGUAAUGGUAACGCGUCUCCCUCCUAAGGAGGAGACUGUGGGUUCGAGUCCCGUCCGGAACG [C5U A42G C49U A65C] | ≤ 0.5 |
| GUUCUGUUGGCGUAAUGGUAACGCGUCUCCCUCCUACGGAGAAGAGUGCGGGUUCGAGUUCCGUACGGAACG [C5U A37C C46G C60U] | ≤ 0.5 |
| GUUCUGUUGGCGUAAUGGUAACGCGUCUCCCUCCUAAGGAGAUGACUGCGGGUUCCAGUCCCGUACGUAACG [C5U A43U G56C G68U] | 0.635 |
| GUUCUGUUGGCGUAAUGGUAACGCGUCUCCCUCCUAAGGAGAAGACUGCGGGUUCGAGUCCCGUUCGGUACG [C5U A65U A69U] | 0.623 |
| GUUCUGUUGGCGUAAUGGUAACGCGUCUCCCUCCUAAGGAGAAGCCUGCGGGGUCGAGUCCCGUACGGAACG [C5U A45C U53G] | 0.574 |
| GUUCUGUUGGCGUAAUGGUAACGCGUCUCCCUCCUAAGGAGUGGACUGCGGGUUCGAGUCCCGUACGGAACG [C5U A42U A43G] | 0.63 |
| GUUCUGUUGGCGUAAUGGUAACGCGUCUCCCUCCUAAGGUGAAGGUUGCGGGUUCGAGUCCCGUACGGAACG [C5U A40U A45G C46U] | 0.986 |
| GUUCUGUUGGCGUAAUGGUAACGCGUCUCCCUCCUAAGGUGAAAACUGCGGGUUCGAGUCACGUACGGAACG [C5U A40U G44A C61A] | ≤ 0.5 |
| GUUCUGUUGGCGUAAUGGUAACGCGUCUCCCUCCUAAGGAGAAGACUGCGGGUUCGAGUCCCGUGCGGAACG [C5U A65G] | 0.94 |
| GUUCUGUUGGCGUAAUGGUAACGCGUCUCCCUCCUAAGGCGGAGACUGCGGGUUCGAGUCCCGUACGAAACG [C5U A40C A42G G68A] | ≤ 0.5 |
| GUUCUGUUGGCGUAAUGGUAACGCGUCUCCCUCCUAAGGUGGAGACUGCGGGUUCGAGUCCCGUACGGAACG [C5U A40U A42G] | ≤ 0.5 |
| GUUCUGUUGGCGUAAUGGUAACGCGUCUCCCUCCUAUGGAGAAGACUGCGGGUUCGAGUCCCGUGCGGAACG [C5U A37U A65G] | 0.57 |
| GUUCUGUUGGCGUAAUGGUAACGCGUCUCCCUCCUAGGGAGACGACUGCGGGUUCGAGUCCUGUACGGAACG [C5U A37G A43C C62U] | 0.541 |

| Variant | yeast fitness |
| --- | --- |
| GUUCUGUUGGCGUAAUGGUAACGCGUCUCCCUCCUAAGGAGGAGACAGCGGGUUCGAGUCCCGUACGGAACG [C5U A42G U47A] | 0.619 |
| GUUCUGUUGGCGUAAUGGUAACGCGUCUCCCUCCUAAGGAGAUGACUACGGGUUCGAGUCGCGUACGGACCG [C5U A43U G48A C61G A70C] | ≤ 0.5 |
| GUUCUGUUGGCGUAAUGGUAACGCGUCUCCCUCCUAAGGAGAAGACUGCGGGUUCGAGUCCCGUCCCGAACG [C5U A65C G67C] | 0.566 |
| GUUCUGUUGGCGUAAUGGUAACGCGUCUCCCUCCUAAGGUGAAGACUGCGGGUUCGUGUCCCGUACGGAACG [C5U A40U A57U] | ≤ 0.5 |
| GUUCUGUUGGCGUAAUGGUAACGCGUCUCCCUCCUACGGAGAAGAUUGCGGGCUCGAGUCCCGUACGGCACG [C5U A37C C46U U53C A69C] | ≤ 0.5 |
| GUUCUGUUGGCGUAAUGGUAACGCGUCUCCCUCCUACGCAGAAGACUGCGGGUUCGAGUCCCGUACGGAACG [C5U A37C G39C] | ≤ 0.5 |
| GUUCUGUUGGCGUAAUGGUAACGCGUCUCCCUCCUAAGGAGAGGACUGCGGGUUCGAGUCCAGUACGGAACG [C5U A43G C62A] | 0.588 |
| GUUCUGUUGGCGUAAUGGUAACGCGUCUCCCUCCUAAGGGGAAGACUGCCGGUUCGCCUCCCGUACGGAACG [C5U A40G G50C A57C G58C] | ≤ 0.5 |
| GUUCUGUUGGCGUAAUGGUAACGCGUCUCCCUCCUAAGGAGAAGGCUGCGGGUUCGAGUCCCAUACGGAACG [C5U A45G G63A] | 0.708 |
| GUUCUGUUGGCGUAAUGGUAACGCGUCUCCCUCCUAAGGCGAAGACUACGGGUUCGAGUCCCGUACGGAACG [C5U A40C G48A] | 0.592 |
| GUUCUGUUGGCGUAAUGGUAACGCGUCUCCCUCCUAAGGAGAUGACUGUGGGUUCGAGUCACGUAUGGAACG [C5U A43U C49U C61A C66U] | ≤ 0.5 |
| GUUCUGUUGGCGUAAUGGUAACGCGUCUCCCUCCUAAGGCGAAGACCGCGGGUUCGAGUCCCGUUCGGAACG [C5U A40C U47C A65U] | ≤ 0.5 |
| GUUCUGUUGGCGUAAUGGUAACGCGUCUCCCUCCUAUGGAGAAGACUGCGGGUUCGUGUCCCGUACGGCACG [C5U A37U A57U A69C] | ≤ 0.5 |
| GUUCUGUUGGCGUAAUGGUAACGCGUCUCCCUCCUAUGGAGUAGACUGCGGGUUCGAGACCCGUACGGAACG [C5U A37U A42U U59A] | 0.537 |
| GUUCUGUUGGCGUAAUGGUAACGCGUCUCCCUCCUAAGGAGACGACUGCGGGUUCGAGUCCCGUACGGCACG [C5U A43C A69C] | 0.802 |
| GUUCUGUUGGCGUAAUGGUAACGCGUCUCCCUCCUAAGGAGAAGUCUGCGGGUUCGAGUCCCGUACGCAACG [C5U A45U G68C] | 0.531 |
| GUUCUGUUGGCGUAAUGGUAACGCGUCUCCCUCCUAAGGAGAAGACUGCGGGUUCGCCGCCCGUAUGGAACG [C5U A57C G58C U59G C66U] | ≤ 0.5 |
| GUUCUGUUGGCGUAAUGGUAACGCGUCUCCCUCCUAAGGUGAAGACUGCGGGUUCGAGUCCCGUACGGAACG [C5U A40U] | 0.833 |
| GUUCUGUUGGCGUAAUGGUAACGCGUCUCCCUCCUAAGGGGAAGACUGCGGGUUCGAGUCCCGUACGGAACG [C5U A40G] | 1.01 |
